From ChEMBL document CHEMBL4342471, “Discovery of Thieno[2,3-d]pyrimidine-Based Hydroxamic Acid Derivatives as Bromodomain-Containing Protein 4/Histone Deacetylase Dual Inhibitors Induce Autophagic Cell Death in Colorectal Carcinoma Cells” (J Med Chem, 2020) come the findings set out here.

The species entered for data set [1] is Homo sapiens. The data set can be described thus: Inhibition of BRD4/HDAC in human HCT116 cells assessed as increase in CTF1 mRNA level at 0.5 uM after 24 hrs by RT-PCR analysis. The data set is classed as cell-based. Summed up:
(§1)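 HCT-116 cells incubated 24 h with test agent (0.5 µM, 2.0 µM or 10 µM depending on compound); IL6, OSM, LIF and CTF1 mRNA levels then quantified.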

Data set [2] concerns the target Bromodomain-containing protein 3 (Homo sapiens, UniProt Q15059). As to the kind of experiment: Inhibition of human recombinant His-tagged BRD3 BD1 domain expressed in Escherichia coli BL21(DE3)-R3-pRARE2 cells by AlphaScreen assay. For orientation: Bead proximity is the source of the signal in Alpha formats.
The target of data set [3] is Histone deacetylase 5 (Homo sapiens, UniProt Q9UQL6). As to the kind of experiment: Inhibition of HDAC5 (unknown origin) using biotinylated histone H3 KAc peptide (1 to 21 residues) as substrate by HTRF assay. A general note: TR-FRET usually uses a lanthanide donor and a delayed reading to cut background.
Chain of Histone deacetylase 5 (Q9UQL6 whole entry, the tested form may be a part): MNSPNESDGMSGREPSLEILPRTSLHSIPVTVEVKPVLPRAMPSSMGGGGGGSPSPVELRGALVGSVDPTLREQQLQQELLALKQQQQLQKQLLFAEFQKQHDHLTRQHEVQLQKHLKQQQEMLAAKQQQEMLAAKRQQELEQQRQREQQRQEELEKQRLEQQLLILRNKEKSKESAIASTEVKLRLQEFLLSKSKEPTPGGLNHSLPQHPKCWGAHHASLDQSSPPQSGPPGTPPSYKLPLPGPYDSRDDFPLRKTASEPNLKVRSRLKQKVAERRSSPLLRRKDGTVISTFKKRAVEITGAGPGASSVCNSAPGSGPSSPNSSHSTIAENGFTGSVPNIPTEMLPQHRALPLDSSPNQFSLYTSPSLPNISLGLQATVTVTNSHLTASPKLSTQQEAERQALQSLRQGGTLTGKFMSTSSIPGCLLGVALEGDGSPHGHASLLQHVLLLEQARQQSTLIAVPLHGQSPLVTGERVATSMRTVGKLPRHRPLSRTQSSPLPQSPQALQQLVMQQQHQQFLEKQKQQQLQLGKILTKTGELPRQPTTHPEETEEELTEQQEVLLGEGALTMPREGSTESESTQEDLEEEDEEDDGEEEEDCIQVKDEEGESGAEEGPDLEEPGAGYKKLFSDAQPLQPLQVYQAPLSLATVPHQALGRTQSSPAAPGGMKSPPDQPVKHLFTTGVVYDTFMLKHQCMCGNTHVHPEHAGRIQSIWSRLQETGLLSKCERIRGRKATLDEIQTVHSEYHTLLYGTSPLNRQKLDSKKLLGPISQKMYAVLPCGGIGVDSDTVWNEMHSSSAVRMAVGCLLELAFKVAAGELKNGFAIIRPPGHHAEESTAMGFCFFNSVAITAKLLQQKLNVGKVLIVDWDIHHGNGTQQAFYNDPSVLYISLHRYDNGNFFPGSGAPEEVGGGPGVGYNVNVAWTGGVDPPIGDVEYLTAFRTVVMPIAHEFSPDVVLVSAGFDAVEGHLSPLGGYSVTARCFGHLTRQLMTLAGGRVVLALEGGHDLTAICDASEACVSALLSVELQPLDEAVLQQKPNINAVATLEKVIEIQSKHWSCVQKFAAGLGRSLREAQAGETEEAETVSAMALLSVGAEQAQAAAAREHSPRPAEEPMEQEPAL
In data set [4] the target is T1, Bromodomain-containing protein 4 (Homo sapiens, UniProt O60885). As to the kind of experiment: Inhibition of GST-tagged BRD4 bromodomain (unknown origin) using biotinylated histone H4KAc peptide (1 to 21 residues) as substrate by HTRF assay.
A short description of data set [5]: Tmax in Sprague-Dawley rat at 30 mg/kg, iv administered as bolus dose measured up to 1440 mins by UPLC-QTOF/MS analysis. Particulars: in vivo. It is filed as ADME, organism-based.
Data set [6] concerns the target Histone deacetylase 3 (Homo sapiens, UniProt O15379). As to the kind of experiment: Inhibition of HDAC3 (unknown origin) using biotinylated histone H3 KAc peptide (1 to 21 residues) as substrate by HTRF assay.
For data set [7], the target named is T1, Bromodomain-containing protein 4. The data set can be described thus: Inhibition of BRD4 in human HCT116 cells transfected with GFP-LC3 assessed as induction of autophagy by measuring increase in LC3 puncta at 0.5 uM measured after 24 hrs by confocal fluorescence microscopy. It is filed as cell-based. Summed up:
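HCT-116 cells transfected with GFP-LC3 plasmid, then incubated 24 h with 0.5 µM test agent; LC3 puncta (autophagosomes) imaged by confocal fluorescence microscopy.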

In data set [8] the target is Histone deacetylase 4 (Homo sapiens, UniProt P56524). The data set can be described thus: Inhibition of HDAC4 (unknown origin) using biotinylated histone H3 KAc peptide (1 to 21 residues) as substrate by HTRF assay.
Chain of Histone deacetylase 4 (P56524 whole entry, the tested form may be a part): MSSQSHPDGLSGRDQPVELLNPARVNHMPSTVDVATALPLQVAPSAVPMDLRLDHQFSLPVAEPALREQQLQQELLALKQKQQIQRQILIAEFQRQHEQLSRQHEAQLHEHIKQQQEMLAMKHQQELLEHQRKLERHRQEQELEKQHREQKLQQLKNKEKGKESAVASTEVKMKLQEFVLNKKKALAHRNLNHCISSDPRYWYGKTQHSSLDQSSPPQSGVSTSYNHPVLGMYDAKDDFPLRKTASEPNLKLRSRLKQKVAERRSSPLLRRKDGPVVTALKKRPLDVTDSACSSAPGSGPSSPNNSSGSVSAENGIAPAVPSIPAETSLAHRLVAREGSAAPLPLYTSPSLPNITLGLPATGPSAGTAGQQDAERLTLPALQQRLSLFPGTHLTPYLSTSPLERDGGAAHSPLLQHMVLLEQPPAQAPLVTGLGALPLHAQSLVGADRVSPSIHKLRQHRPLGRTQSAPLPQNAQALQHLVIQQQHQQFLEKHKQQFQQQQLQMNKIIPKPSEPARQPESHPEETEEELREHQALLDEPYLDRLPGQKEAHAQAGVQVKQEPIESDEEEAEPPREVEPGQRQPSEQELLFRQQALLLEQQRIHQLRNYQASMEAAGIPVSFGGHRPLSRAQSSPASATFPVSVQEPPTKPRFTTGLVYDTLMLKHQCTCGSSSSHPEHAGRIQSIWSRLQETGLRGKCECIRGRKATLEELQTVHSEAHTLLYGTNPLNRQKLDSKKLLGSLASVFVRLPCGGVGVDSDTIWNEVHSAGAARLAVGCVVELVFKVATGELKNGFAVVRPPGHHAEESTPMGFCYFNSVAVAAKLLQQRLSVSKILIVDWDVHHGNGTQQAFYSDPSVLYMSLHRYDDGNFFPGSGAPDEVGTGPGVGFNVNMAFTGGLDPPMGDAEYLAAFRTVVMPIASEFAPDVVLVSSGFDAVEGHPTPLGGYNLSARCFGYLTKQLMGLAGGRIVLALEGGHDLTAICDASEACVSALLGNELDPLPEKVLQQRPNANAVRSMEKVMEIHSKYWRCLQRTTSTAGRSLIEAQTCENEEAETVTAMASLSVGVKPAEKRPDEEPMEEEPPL
Data set [9] concerns the target Histone deacetylase 1 (Homo sapiens, UniProt Q13547). As to the kind of experiment: Inhibition of HDAC1 (unknown origin) using biotinylated histone H3 KAc peptide (1 to 21 residues) as substrate by HTRF assay.
The subject of data set [10] is HCT-116. As to the kind of experiment: Induction of apoptosis in human HCT116 cells assessed as necrotic cells at 0.2 uM by Annexin-V FITC/propidium iodide staining-based flow cytometry (reference value: 0.304 %). It is filed as functional. A general note: In flow cytometry, cells or beads pass a laser one at a time.
Data set [11] has as its system HCT-116. The data set can be described thus: Induction of apoptosis in human HCT116 cells assessed as viable cells at 0.5 uM by Annexin-V FITC/propidium iodide staining-based flow cytometry (reference value: 93.4 %). The data set is classed as functional. Particulars: read-out: Activity.
Data set [12] concerns the target Bromodomain testis-specific protein (Homo sapiens, UniProt Q58F21). The data set can be described thus: Inhibition of human recombinant His-tagged BRDT BD1 domain expressed in Escherichia coli BL21(DE3)-R3-pRARE2 cells by AlphaScreen assay.
The subject of data set [13] is HT-29. As to the kind of experiment: Cytotoxicity against human HT-29 cells assessed as reduction in cell viability. The data set is classed as functional, cell-based. Summed up:
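Antiproliferative IC50 values were measured by MTT assay across a panel of colorectal carcinoma cell lines and normal colorectal epithelial cells.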

Data set [14] concerns the target T1, Bromodomain-containing protein 4. The data set can be described thus: Inhibition of human recombinant His-tagged BRD4 BD2 domain using H-SGRGK(Ac)GGK(Ac)GLGK-(Ac)GGAK(Ac)RHRK(Biotin)-OH as substrate preincubated with enzyme for 30 mins followed by substrate addition measured after 30 mins by AlphaScreen assay.
Data set [15] in a line: Toxicity in BALB/cAnNCrl mouse xenografted with human HCT116 cells assessed as effect on spleen morphological changes at 15 to 30 mg/kg, po administered on day 1 to day 19 measured on day 19 by hematoxylin and eosin staining based assay. The data set is classed as organism-based. Particulars: in vivo. Summed up: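 HCT-116 xenograft mice dosed orally at 15 or 30 mg/kg for 19 days, saline as vehicle control; body weights tracked, and main organs sectioned and H&E-stained at study end.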

Data set [16] deals with Mus musculus. The data set can be described thus: Downregulation of Ki67 expression in tumor tissue of BALB/cAnNCrl mouse xenografted with human HCT116 cells at 15 to 30 mg/kg, po administered on day 1 to day 19 measured on day 19 by Ki67-staining based immunohistochemical analysis. The data set is classed as functional, organism-based. Summed up: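 HCT-116 xenograft mice were dosed orally at 15 or 30 mg/kg, or 30 mg/kg for reference agents, for 19 days, with vehicle or saline controls. Tumor sections were stained for Ki-67, c-Myc, Ac-H3, BRD4, LC3-II, LIFR and p-STAT3 by immunohistochemistry, and TUNEL staining was used as the apoptosis marker.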

The subject of data set [17] is HCT-116. The data set can be described thus: Induction of apoptosis in human HCT116 cells assessed as apoptotic cells at 0.5 uM by Annexin-V FITC/propidium iodide staining-based flow cytometry (reference value: 6.3 +/- 0.4 %). It is filed as functional.
Data set [18] is filed under the species Homo sapiens. The data set can be described thus: Inhibition of BRD4/HDAC in human HCT116 cells assessed as increase in OSM mRNA level at 0.5 uM after 24 hrs by RT-PCR analysis. It is filed as cell-based. Summed up:
as §1

Data set [19] concerns HCT-116. The data set can be described thus: Induction of apoptosis in human HCT116 cells assessed as late apoptotic cells at 0.2 uM by Annexin-V FITC/propidium iodide staining-based flow cytometry (reference value: 3.51 %). It is filed as functional.
Data set [20] deals with T1, Bromodomain-containing protein 4. As to the kind of experiment: Inhibition of BRD4 in human HCT116 cells transfected with ATG5 siRNA assessed as induction of autophagy by measuring LC3 cleavage at 0.5 uM by Western blot analysis. The data set is classed as cell-based. Summed up: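 HCT-116 cells first transfected with ATG5 siRNA or scramble siRNA; after silencing, exposed to 0.5 µM test agent or normal saline, then ATG5, AMPKα, p-AMPKα, p62 and LC3 protein assessed by western blot.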

The target is the same in data set [21]. The data set can be described thus: Inhibition of BRD4 in human HCT116 cells assessed as induction of autophagy by measuring p62 degradation at 0.5 uM measured after 24 hrs by Western blot analysis. It is filed as cell-based.

The term IC50 denotes the concentration that gives 50% inhibition. Usually Tmax stands for the time at which the peak concentration occurs.

Structures are written as SMILES. Calls of active or inactive are those of the source. The calls are words filed in the database; no cut-off is given here.

Chain of Histone deacetylase 1 (Q13547 whole entry, the tested form may be a part): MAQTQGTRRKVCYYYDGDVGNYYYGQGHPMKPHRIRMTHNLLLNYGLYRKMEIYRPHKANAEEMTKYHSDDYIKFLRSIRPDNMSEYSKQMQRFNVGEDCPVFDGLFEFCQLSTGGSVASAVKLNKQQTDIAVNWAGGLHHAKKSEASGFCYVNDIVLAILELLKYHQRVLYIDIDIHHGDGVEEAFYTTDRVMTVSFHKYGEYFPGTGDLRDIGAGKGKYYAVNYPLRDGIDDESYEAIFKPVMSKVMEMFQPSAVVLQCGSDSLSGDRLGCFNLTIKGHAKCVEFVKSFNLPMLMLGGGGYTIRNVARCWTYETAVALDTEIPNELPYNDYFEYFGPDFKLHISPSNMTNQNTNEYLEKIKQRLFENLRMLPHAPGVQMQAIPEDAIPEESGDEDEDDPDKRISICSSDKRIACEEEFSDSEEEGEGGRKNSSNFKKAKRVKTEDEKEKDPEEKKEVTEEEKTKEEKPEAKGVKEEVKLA
Chain of Histone deacetylase 3 (O15379 whole entry, the tested form may be a part): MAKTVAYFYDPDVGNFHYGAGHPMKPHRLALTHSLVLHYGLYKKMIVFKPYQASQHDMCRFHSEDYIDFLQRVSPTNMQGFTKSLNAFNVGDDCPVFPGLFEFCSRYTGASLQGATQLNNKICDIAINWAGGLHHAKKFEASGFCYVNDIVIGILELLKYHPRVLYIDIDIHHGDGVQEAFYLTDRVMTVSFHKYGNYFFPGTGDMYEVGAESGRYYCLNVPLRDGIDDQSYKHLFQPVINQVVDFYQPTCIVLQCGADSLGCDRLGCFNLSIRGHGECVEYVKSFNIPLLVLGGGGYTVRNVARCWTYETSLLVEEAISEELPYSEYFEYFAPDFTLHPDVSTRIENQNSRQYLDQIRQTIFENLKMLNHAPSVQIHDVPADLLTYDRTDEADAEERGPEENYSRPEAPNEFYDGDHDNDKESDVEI
Chain of Bromodomain-containing protein 3 (Q15059 whole entry, the tested form may be a part): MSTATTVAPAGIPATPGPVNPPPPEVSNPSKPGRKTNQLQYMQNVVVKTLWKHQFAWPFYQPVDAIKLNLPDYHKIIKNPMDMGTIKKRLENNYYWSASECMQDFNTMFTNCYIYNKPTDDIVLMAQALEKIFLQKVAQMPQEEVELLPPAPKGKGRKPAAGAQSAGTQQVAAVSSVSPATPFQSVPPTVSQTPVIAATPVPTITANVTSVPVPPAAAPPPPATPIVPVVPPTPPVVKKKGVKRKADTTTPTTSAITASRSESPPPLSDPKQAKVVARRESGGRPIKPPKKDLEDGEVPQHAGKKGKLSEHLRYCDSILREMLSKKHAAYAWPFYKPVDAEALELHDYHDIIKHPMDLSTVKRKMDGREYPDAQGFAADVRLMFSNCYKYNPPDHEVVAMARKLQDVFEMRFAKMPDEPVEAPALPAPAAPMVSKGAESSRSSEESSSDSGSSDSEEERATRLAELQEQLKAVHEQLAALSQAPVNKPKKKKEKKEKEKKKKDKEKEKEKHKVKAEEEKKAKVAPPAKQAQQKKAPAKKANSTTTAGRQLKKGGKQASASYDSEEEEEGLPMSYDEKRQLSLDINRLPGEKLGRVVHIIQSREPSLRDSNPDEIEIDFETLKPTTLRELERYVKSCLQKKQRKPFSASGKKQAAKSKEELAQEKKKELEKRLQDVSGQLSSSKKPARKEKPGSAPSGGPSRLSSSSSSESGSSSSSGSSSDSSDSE

As for `Cc1cc(-c2nc3sc4c(c3c(=O)[nH]2)CCN(C)C4)cc(C)c1OCCCCCC(=O)NO`, the inhibition result in data set [1], in [7], in data set [16], in data set [18] and in data set [21] was “Active” each time. In addition, the IC50 in data set [2] is above 20000 nM; in [3], above 10000 nM; in data set [4], 710 nM; in data set [6] it was 75 nM; in data set [8], above 10000 nM; in data set [9], 46 nM. In addition, the figures for the IC50 in data set [12] and in data set [14] were above 20000 nM and 2050 nM, respectively. Besides, the Tmax in [5] was determined as 7.2 min. Moreover, the Activity in [10] is recorded as 7.01%; in data set [15], “Non-Toxic”; in [17] it was 45.3%; in data set [19] it was 23%. Further, the viability at 0.5 µM in [11] came to 44.9%. Further, the outcome in data set [13] was Active. For the same compound, the inhibition result in data set [20] is “inactive”.
